Results as given in ChEMBL document CHEMBL4513216, “Probing the Open Global Health Chemical Diversity Library for Multistage-Active Starting Points for Next-Generation Antimalarials” (ACS Infect Dis, 2020).

Test: Toxicity liver stage against HepG2, at 10uM
Assay type: cell-based
Parameters: test concentration 10 uM, cell line HepG2-A16-CD81EGFP
Settings: human, HepG2-A16-CD81EGFP cells; read-out: INHIBITION
Outline: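 Uninfected HepG2-A16-CD81EGFP cells, 3 × 10^3 per well, 1536-well, plated on prespotted compound at 10 μM final, parasite-free screening media added to match infected plates; puromycin 10 μM positive, DMSO 0.5% negative; run in parallel with 48 h PbLuc assay at 37 °C, 5% CO2; viability by CellTiter-Glo luminescence, normalized to controls.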

Row | Structure (SMILES) | cytotoxicity at 10 µM [%]
1 | COC(=O)[C@H]1CN(S(C)(=O)=O)CCN1S(C)(=O)=O | -1.37
2 | CCS(=O)(=O)NCC(Cc1cccc(F)c1)N1CCNC1=O (configuration not stated) | -1.89
3 | NCc1cnc(Nc2ccccc2)nc1 | 8.55
4 | CC(C)Nc1nc2c(c(NC3CC3)n1)CCN(C1CCOCC1)CC2 | 12.3
5 | COCC1COCCC12CCN(C(=O)CC1=CCCCC1)CC2 (configuration not stated) | -1.86
6 | CN1CCN(CCO)C(=O)C12CCN(c1nccs1)CC2 | 3.88
7 | c1cnc(NCc2n[nH]c3c2CCN(Cc2cccnc2)C3)nc1 | -7.15
8 | CC(=O)N1CCS(=O)(=O)[C@@H]2CCN(S(=O)(=O)CC(C)C)CC[C@@H]21 | 6.1
9 | Fc1cccc(N2CCCC3(C2)CN(c2cnccn2)CCO3)c1 (configuration not stated) | 8.49
10 | CCOCC1CN(Cc2ccc3c(c2)OCO3)Cc2ncn(C)c21 (configuration not stated) | 5.61
11 | Cc1nn(C)c2nc(C3CC3)c(Cl)c(C(=O)O)c12 | 7.44
12 | CCn1nccc1CNc1[nH]cnc2nncc1-2 | 3.15
13 | CCOC(=O)N1CCN(C(=O)c2cc(-c3ccc(C)cc3)on2)CC1 | 5.68
14 | CNc1[nH]nc(N)c1C(=O)Nc1ccccc1 | 6.56
15 | Cc1nn(C)cc1CN1CCCC1c1cccc(Nc2nccs2)n1 (configuration not stated) | 4.25
16 | Cn1cc(CN2CCC(c3ccncc3)CC2)cn1 | 0.26
17 | Cc1cn[nH]c1C1COCCN1S(=O)(=O)c1cn[nH]c1 (configuration not stated) | -24.6
18 | CN(C)c1nccc(C2CCCN(C(=O)CO)C2)n1 (configuration not stated) | -29.1
19 | O=C(CCc1cc(Cl)no1)N1CCC(c2cc3ncccc3cn2)CC1 | 4.76
20 | Cc1n[nH]c(C)c1-c1nccnc1CC1CCCN(C)C1 (configuration not stated) | -18.3
21 | Cc1cccc(Nc2nccnc2C2CCCN2CC(N)=O)n1 (configuration not stated) | -4.16
22 | O=C(Cc1ccc(F)cc1)N1CCCC(c2n[nH]c3nccnc23)C1 (configuration not stated) | 4.59
23 | COc1cc2nc3n(c(=O)c2cc1OC)CCN(C(=O)C1CCC1)CC3 | -8.8

Row | Structure (SMILES) | cytotoxicity at 10 µM [%]
24 | O=C(Nc1cn[nH]c1)N1CCN(CCSc2ccccc2)CC1 | 4.32
25 | N#Cc1ncn(CC(=O)N2CCCC2c2cccs2)n1 (configuration not stated) | -21.7
26 | CCNC(=O)C(C)(C)NC(=O)NCc1cccc(Br)c1 | 8.44
27 | O=C(CN1CCCc2sccc2C1=O)NC1CCc2nccn2C1 (configuration not stated) | 16.1
28 | CCc1ncc(C(=O)NCCNc2ccncc2)s1 | -9.7
29 | CCN(C(=O)CN1CCN(CC(C)O)CC1)C1=CCCCC1 (configuration not stated) | 8.67
30 | COc1cc(NC2CCCN(c3ncccn3)C2)cc(OC)c1 (configuration not stated) | -16
31 | O=C(CCn1cnc2cc(F)c(F)cc21)N1CCN2CCCCC2C1 (configuration not stated) | -12.3
32 | COC(=O)c1ccc(CN2CCN(Cc3nc(C)no3)CC2)s1 | 4.07
33 | N#Cc1cccnc1NCCNC(=O)NCCSC(F)(F)F | 1.2
34 | CC(Oc1ccc(F)cc1)C(=O)N(CC(N)=O)C1CCCC1 (configuration not stated) | 0.217
35 | CN1CCN(C(=O)c2csnn2)c2ccccc21 | -1.15
36 | Cc1noc(CS(=O)(=O)c2cc(F)ccc2F)n1 | -0.23
37 | CC(Nc1nc2c(cnn2C)c(=O)[nH]1)c1ccc(F)cc1 (configuration not stated) | 16.6
38 | Cc1cc(CN(C)CC2CCCCC2)no1 | 13.2
39 | O=C(c1cc(-n2cccn2)ccn1)N1CCOc2ccc(F)cc21 | 1.26
40 | NC(=O)CCN(C(=O)CSc1ccc(F)cc1)c1ccc(F)cc1 | -2.17
41 | CC1CCN(C)c2ccccc2N1C(=O)c1ccnc(-n2cncn2)c1 (configuration not stated) | 2.37
42 | CC(C)c1nc(C2CCCN(c3nccc(N4CCCC4)n3)C2)no1 (configuration not stated) | 27.6
43 | O=C(C1CC(=O)N(c2ccccc2Br)C1)N1CCN(CC(F)(F)F)CC1 (configuration not stated) | 7.29
44 | COCCCC(=O)N(CCC(=O)O)Cc1ccc(F)c(F)c1 | 4.91
45 | Cc1ncc(Cl)c(C(=O)N2CC(=O)N(C)c3ccccc32)n1 | 5.35
46 | CCc1cnccc1C(=O)NC1CCN(Cc2ccccc2F)CC1 | -4.35

Row | Structure (SMILES) | cytotoxicity at 10 µM [%]
47 | CC(C)OCc1noc(C2CCCOC2)n1 (configuration not stated) | 5.31
48 | Cn1cc(C2CCCN2C(=O)Cn2ccc3ccccc32)cn1 (configuration not stated) | 5.08
49 | CCOc1ccccc1CNC(=O)c1cnn(CC)c1C(F)(F)F | 3.67
50 | Cc1nnc(CN(Cc2cccc(Cl)c2)C(C)C)o1 | 1.69
51 | Cc1ccc(C)c(C(O)CN(C)Cc2nnc3ccccn23)c1 (configuration not stated) | -13.8
52 | COCC(NC(=O)NCc1sc(C)nc1C)c1ccco1 (configuration not stated) | 6.75
53 | CCCn1nnnc1CN(C)C(C)c1ccc(C)cc1 (configuration not stated) | -3.21
54 | CCN1CC(=O)c2sc(NC(C)C)nc2C1 | -10.6
55 | CN1CCN(c2nccc(-c3cncnc3C3CCCCC3)n2)CC1 | -4.33
56 | Cc1ccc(-c2cn(C3CCN(C(=O)[C@H]4CCCO4)CC3)nn2)cc1 | -8.93
57 | COc1cccc(CNC(=O)N2CCCC(Cn3cc(CN)nn3)C2)c1 (configuration not stated) | -2.07
58 | Cc1noc(C)c1-c1n[nH]c2c1CN(S(=O)(=O)c1cccnc1)CC2 | -11
59 | Cc1nc2c(c(=O)n1C)CCN(C(=O)Cn1cccc1)CC2 | -2.18
60 | COc1cc(C)c(CN2CCC3(CC2)[C@H](O)C[C@@H]3OCCN)cc1C | 13.6
61 | CCN(CC)S(=O)(=O)NC1CCCc2nc(-c3ccccc3)ncc21 (configuration not stated) | 17.2
62 | CCOc1ccc(C2CC(=O)NCc3nc(N)sc32)cc1CO (configuration not stated) | -6.33
63 | COc1ccc(OC2CCN(C(=O)[C@@H](N)Cc3c[nH]cn3)CC2)cc1 | 0.653
64 | CC(C)[C@@H]1CN(c2ncc(F)cn2)C[C@H]1NC(=O)N(C)C | -4.03
65 | CN(C)CC1(O)CCN(C(=O)c2cnc(-c3ccccn3)nc2)C1 (configuration not stated) | 4.82
66 | CC(=O)c1cnc(NCCN2CCCC(c3ccccc3)C2)nc1C (configuration not stated) | -3.44
67 | CCNC(=O)[C@@H]1C[C@@H](NC(=O)Cc2ccncc2)CN1Cc1ccsc1 | -0.368
68 | Cc1[nH]nc(CCC(=O)N2CCCC(OCc3cccnc3)C2)c1C (configuration not stated) | -5.07
69 | Cc1nn(C)c(C)c1C1CCCN1C(=O)CCCc1ccccn1 (configuration not stated) | 2.43

Row | Structure (SMILES) | cytotoxicity at 10 µM [%]
70 | Cc1ccc(NC(=O)C2CSCN2C(=O)c2cnccn2)cc1C (configuration not stated) | -8.3
71 | NC(=O)Cn1cc(NC(=O)N2CCCC(O)C2)cn1 (configuration not stated) | -10.1
72 | Cn1cc(NS(=O)(=O)c2ccc(F)c(F)c2)ccc1=O | -9.59
73 | Cc1noc(CN2CCN(C(=O)N(C)C)CC2)n1 | -1.22
74 | COc1ccc(-c2nnc(CNCCn3cccn3)o2)cc1 | -14.5
75 | CCc1nc(C2CCCN2C(=O)c2ccc(N3CCCC3)nn2)no1 (configuration not stated) | -3.27
76 | CCc1nc(C)ncc1C(=O)N1CCOC(c2nc(C)n[nH]2)C1 (configuration not stated) | -7.88
77 | CC(C)CN1CCN(C(=O)c2ccn(C)c(=O)c2)CC1 | -17.2
78 | CC(c1cccc(S(N)(=O)=O)c1)N(C)CCCOc1ccccc1 (configuration not stated) | -1.99
79 | COc1c(C2CCCN2C(=O)c2cccnc2N(C)C)c(C)nn1C (configuration not stated) | -7.62
80 | Cc1nc2ccccc2nc1CN(C)C1CCCN(c2cccnn2)C1 (configuration not stated) | -9.71
81 | Cc1cccc(-c2nc(C)nn2CC(=O)NC2CCCC2)c1 | -12.5
82 | CC(=O)N1CCC[C@H]1C(=O)NCCOc1cccc(Cl)c1 | -8.78
83 | CN(C)CC1CN(Cc2csc(C3CCCC3)n2)CCO1 (configuration not stated) | -7.32
84 | COc1ncccc1CNC(=O)c1cccnc1O | -4.02
85 | Cc1c(F)cc(C(=O)O)cc1S(=O)(=O)Nc1cccc(C(F)F)c1 | -1.35
86 | Cn1cc(CN2CCCN(C(=O)c3cc[nH]n3)CC2)cn1 | -8.72
87 | CCn1cc(NC(=O)NCC(O)COc2cccc(F)c2)cn1 (configuration not stated) | -2.86
88 | O=C(Nc1cnn(CCN2CCOCC2)c1)c1cc(F)ccc1F | -8.8
89 | CCn1ccnc1CN1CCN(CCOc2cccc(C#N)c2)CC1 | -6.95
90 | CCOc1ccc(S(=O)(=O)NC(=O)CCC2CCCO2)cc1 (configuration not stated) | -11.5
91 | CCNC(=O)[C@@H]1CCCN1C1(C(=O)NC)CCC1 | -1.66
92 | COc1ccc(CN(Cc2cnc(N)nc2)CC2CCCO2)c(OC)c1 (configuration not stated) | -0.438

Row | Structure (SMILES) | cytotoxicity at 10 µM [%]
93 | Cn1cc(CN2C[C@H]3CCC[C@@H](CNc4nccn4C)[C@H]3C2)cn1 | 10.9
94 | Cc1ccc(CN2CCCn3nnc(COCC4CC4)c3C2)s1 | -6.51
95 | O=S(=O)(c1cccs1)N1CCCn2nnc(CN3CCCCC3)c2C1 | -17.5
96 | CC(C)CNC(=O)[C@H]1CCS(=O)(=O)[C@@H]2CN(CC(C)C)C[C@H]12 | -1.66
97 | CC1c2ncc(Cn3cccn3)n2CCN1c1ncccn1 (configuration not stated) | -108
98 | O=C(c1ccncc1)N1CC[C@@H]2CN(C3CCOCC3)CCO[C@@H]2C1 | -110
99 | CC(C)CN1C(=O)C2(CCN(Cc3ccoc3)C2)c2ccccc21 (configuration not stated) | 4.82
100 | Cn1cc(CN2CCc3c(cnc(-c4ccccc4)c3C(=O)O)C2)cn1 | 4.2
101 | CC[C@@H]1N(Cc2ccsc2)CCC[C@]12CCC(=O)N2C | 10
102 | Cc1noc(C)c1CN1CCc2cnn(C)c2C1COCC1CC1 (configuration not stated) | 10.7
103 | Cc1nnc([C@]23COC[C@H]2CN(Cc2cnn(C)c2)C3)o1 | -3.77
104 | Cc1cc2c(=O)n3c(nc2s1)CCN(Cc1c[nH]cn1)CC3 | -17.6
105 | Cn1cc(C(=O)NCc2cncc3c2CCNC3)cn1 | -91.6
106 | CCOCC(=O)N1CCc2c(CN(C)C)nn(C(C)C)c2C1 | -2.63
107 | Cn1cncc1CNC1CC2(CCN(S(C)(=O)=O)CC2)c2ccccc21 (configuration not stated) | 1.55
108 | CCS(=O)(=O)N1CCC2(CCC(N3CCCC3)c3ccccc32)CC1 (configuration not stated) | 0.257
109 | Cc1ccc(CN2CC[C@@H]3[C@@H](CO[C@H]3CN3CCN(C)CC3)C2)cc1 | -2.74
110 | c1cncc(C2COC3(CCN(CC4CCOCC4)CC3)C2)c1 (configuration not stated) | -10.4
111 | O=C(Cn1c(=O)[nH]c2cn(-c3ccccc3)c(=O)n21)Nc1ccccc1 | 18.6
112 | CC(C)Cn1nccc1NC(=O)CN1CCOC(Cn2cccn2)C1 (configuration not stated) | -12
